Compound activity from PubChem.
Sampled rows, rich in hits. Any-hit rate of the full collection: about 1.3%.
CHT PAM: allosteric activators of human choline transporter CHT; Q9GZV3; CHT-expressing cells, membrane potential dye, choline EC20; stronger effect = higher value; LV-AA mutant CHT in HEK293 cells; B-score at 10 µM; 0.49% of 310,000 active; AID 488977;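 active = initial fluorescence not abnormally high and integrated response B-score, plate-corrected, over 3 SD above library mean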
Target sequence (Q9GZV3 whole entry, looked up): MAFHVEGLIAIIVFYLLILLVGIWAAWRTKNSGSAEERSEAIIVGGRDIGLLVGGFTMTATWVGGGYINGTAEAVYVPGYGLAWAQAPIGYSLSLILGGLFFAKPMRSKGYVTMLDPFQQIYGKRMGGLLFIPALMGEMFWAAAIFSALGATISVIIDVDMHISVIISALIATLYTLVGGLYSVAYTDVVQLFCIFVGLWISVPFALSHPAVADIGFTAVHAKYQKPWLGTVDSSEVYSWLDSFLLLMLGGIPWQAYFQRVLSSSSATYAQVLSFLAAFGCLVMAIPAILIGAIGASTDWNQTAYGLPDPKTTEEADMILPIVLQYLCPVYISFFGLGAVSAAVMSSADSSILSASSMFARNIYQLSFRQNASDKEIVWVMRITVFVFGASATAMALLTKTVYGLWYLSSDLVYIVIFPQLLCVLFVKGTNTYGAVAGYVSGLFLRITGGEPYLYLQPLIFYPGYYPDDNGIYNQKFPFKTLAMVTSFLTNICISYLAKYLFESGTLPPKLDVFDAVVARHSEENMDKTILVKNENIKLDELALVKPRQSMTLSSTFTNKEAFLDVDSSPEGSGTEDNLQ
CHT inh: inhibitors of human choline transporter CHT | AID 488975 | Q9GZV3 | B-score at 10 µM | 0.86% of 310,000 active | CHT-expressing cells, membrane potential dye, choline response; stronger effect = lower value;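 active = B-score over 3 SD under the library average, and starting fluorescence ratio not unusually high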;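 note: choline stimulus applied at its EC90 after an EC20 pre-addition; B-score computed on integrated fluorescence ratio after choline addition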
procasp3 activ: activates human procaspase-3; P42574; activation, % at 8.5 µM; recombinant procaspase-3 D3A, Ac-DEVD-pNA absorbance 405 nm; 0.11% of 330,000 active;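 active = activation above the mean of all tested compounds plus 3 SD, cut at about 21% in these data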
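Test system: Procaspase-3 D3A mutant; medium: Zinc-free HEPES/NaCl buffer with 0.01% Triton X-100 at pH 7.4; reagent: DEVD-pNA substrate; doses: one concentration, 8.5 µM nominal, 0.8% DMSO; times: 1 h preincubation plus 2 h reaction at 25 °C; signal: Epi-absorbance at 405 nm of released p-nitroaniline, 0 and 120 min; replicates: singlicate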
proCasp7 act: counter-screen: procaspase-7 (human) activation | P55210 | recombinant procaspase-7, Ac-DEVD-pNA absorbance 405 nm; D23A/D198A/D206A triple mutant, cannot self-cleave; scale: DMSO 0, 5 µM enzyme 100 | activation, % at 8.5 µM | 0.093% of 330,000 active;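 active = percent activation above the screen-wide mean plus 3 SD, cut at about 25% in these data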
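signal = Epi-absorbance of released pNA at 405 nm, two timepoints | assay system = Uncleavable procaspase-7 mutant enzyme | reagent = Ac-DEVD-pNA substrate, 400 µM as added | times = 1 h enzyme–compound preincubation and 2 h substrate reaction, both 25 °C | benchmarks = low DMSO alone, high DMSO plus 5 µM PC-7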
CHT block conf: confirmation of human choline transporter CHT inhibitors. shares compounds with CHT inh. CHT activity remaining % of control (stronger effect = lower value), % at 10 µM. 70% of 2,400 active. CHT-expressing cells, choline membrane potential dye; LV-to-AA substituted CHT, HEK293 cells;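 active = choline transporter activity left, mean of duplicates at 10 µM, below buffer-only control mean minus 3 SD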;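 note: depolarization triggered by choline at its EC90 following an EC20 pre-addition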
HEK293 MPD ctr: activity in parental HEK293 cells lacking CHT. membrane potential dye, choline response; active = decrease or increase beyond buffer ±3SD. shares compounds with CHT inh. 4% of 2,400 active. membrane potential ratio readout (active if shifted either direction beyond buffer ±3SD; no single direction) at 10 µM. AID 493222;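 note: parental cells lack the transporter so any hit is non-specific; ratio is peak minus trough fluorescence over baseline after EC90 choline challenge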
Each line names hits and unclear results; the compound was inactive in the other large screens (follow-up assays come after a bar, where shown).

C=Cn1cc[n+](CC(=O)c2ccc(Br)cc2)c1	CHT inh -6.8 | CHT block conf 30% | HEK293 MPD ctr inactive
CCc1nnc(NC(=O)CSc2nnc(-c3ccccc3OC)n2-c2ccccc2)s1	CHT inh -5.52 | CHT block conf 40.8% | HEK293 MPD ctr inactive
CCC(C)N(C(=O)COC(=O)c1cc([N+](=O)[O-])ccc1N)C1CCS(=O)(=O)C1 (stereo not given)	none
Cc1ccc(Cn2c(=N)n(CC(O)COc3ccccc3)c3ccccc32)cc1 (stereo not given)	CHT inh -8.17 | CHT block conf 37.6% | HEK293 MPD ctr inactive
COc1ccc(C2N(C(=O)CN3CCCC3)CCCN2S(=O)(=O)c2ccccc2)cc1 (stereo not given)	none
CC/C(=C(/CC)c1ccc(O)cc1)c1ccc(O)cc1	CHT inh -7.43 | CHT block conf 55.2% | HEK293 MPD ctr inactive
O=C(c1ccccc1)c1ccc(OCCO)cc1	none
COc1ccc(S(=O)(=O)N(C)c2ccc(C(=O)NCCC(C)C)cc2)cc1	none
CCN(CC)CCNC(=O)c1ccc(N2CCCCC2)c(NS(=O)(=O)c2ccc(C)cc2)c1	CHT inh -5.6 | CHT block conf 49% | HEK293 MPD ctr 4
CCn1cc(S(=O)(=O)Nc2ccc(Cl)cc2F)cn1	none
O=C(N/N=C/C=C/c1ccccc1[N+](=O)[O-])c1cc(-c2cccnc2)nc2ccccc12	CHT inh -9.2 | CHT block conf inactive | HEK293 MPD ctr inactive
COc1ccc(NC2=C(c3ccc(OC)cc3)C(=O)c3ccccc32)cc1	none
COc1ccc(CN=C(Nc2ccccc2)SC2CC(=O)N(C)C2=O)cc1 (stereo not given)	CHT inh -5.55 | CHT block conf inactive | HEK293 MPD ctr inactive
Cc1csc(C(C)NC(=O)c2ccc(OC3CCN(CCc4ccccc4)CC3)cc2)n1 (stereo not given)	CHT inh -6.4 | CHT block conf 30% | HEK293 MPD ctr 2.6
Cc1ccc2c(c1)N(S(=O)(=O)c1ccc(CN3C(=O)c4cccnc4C3=O)s1)CCO2	CHT inh -5.21 | CHT block conf 69.2% | HEK293 MPD ctr inactive
COC(=O)/C(=N/Nc1ccccc1)N1CCCc2ccccc21	none
Cc1ccc2c(c1)N(CCCC(=O)NCCC1=CCCCC1)C(=O)CO2	none
O=C(Cn1ncc2c3ccccc3n(Cc3ccccc3)c2c1=O)NCCN1CCOCC1	CHT inh -15 | CHT block conf 6.6% | HEK293 MPD ctr inactive
O=C(COC(=O)C1(c2ccccc2F)CCCC1)N1CCN(C(=O)c2ccco2)CC1	CHT inh -5.4 | CHT block conf 68% | HEK293 MPD ctr inactive
CC(OC(=O)CN1C(=O)NC2(CCCC2)C1=O)c1ccc(F)cc1 (stereo not given)	none (no result: CHT PAM, CHT inh)
O=C(O)CC(NC(=O)/C(=C/c1ccccc1)NC(=O)c1ccccc1)c1ccccc1 (stereo not given)	none
O=C(COc1ccccc1/C=C1\SC(=O)NC1=O)Nc1ccc(F)cc1	CHT inh -6.9 | CHT block conf inactive | HEK293 MPD ctr inactive
COc1ccc([C@H]2CC(=O)C=C(c3ccnc4ccc(Cl)cc34)C2)cc1	none (no result: CHT PAM, CHT inh)
O=C(NC1CCCCCC1)C1c2ccccc2C(=O)N1Cc1cccs1 (stereo not given)	none
Cc1cc(C)nc(NS(=O)(=O)c2ccc(NC(=O)C3COc4ccccc4O3)cc2)n1 (stereo not given)	CHT inh -6.4 | CHT block conf 41% | HEK293 MPD ctr inactive
O=C1[C@@H]2C(c3ccccc3Cl)=NO[C@@H]2C(=O)N1Cc1ccccc1	none
CCc1nnc(NS(=O)(=O)c2ccc(NC(=O)COc3ccc4ccccc4c3)cc2)s1	CHT inh -5.8 | CHT block conf inactive | HEK293 MPD ctr inactive
O=C(c1cnn2c(C(F)(F)F)cc(-c3cccs3)nc12)N1CCN(Cc2ccccc2)CC1	CHT inh -5.5 | CHT block conf 56.5% | HEK293 MPD ctr inactive
C=Cn1cc[n+](CC(=O)c2ccc(C)cc2)c1	none
Cc1cc(C)c(NC(=O)c2ccc[n+](Cc3ccc([N+](=O)[O-])cc3)c2)c(C)c1	CHT inh -10 | CHT block conf 11% | HEK293 MPD ctr inactive
CCC(CC)Nc1ccc(C(CC(N)=O)NC(=O)c2ccccc2)cc1[N+](=O)[O-] (stereo not given)	CHT inh -5.07 | CHT block conf 41.2% | HEK293 MPD ctr inactive
CCOC(=O)c1sc2nc3c(SCC(=O)O)cc(C(=O)c4ccccc4O)cn3c(=O)c2c1C	none
CCCCCCCCCCCC(=O)NC1CCS(=O)(=O)C1 (stereo not given)	none
COc1cc(OC)cc(C(=O)NC(=S)NNC(=O)[C@H]2C[C@@H]2c2ccccc2)c1	CHT inh -6.8 | CHT block conf 53% | HEK293 MPD ctr inactive
COc1ccc(C(=O)c2cc([N+](=O)[O-])ccc2N2CCN(C)CC2)cc1	CHT inh -6.9 | CHT block conf 44% | HEK293 MPD ctr 4.7
COc1cc(C2CC(c3ccccc3)=NN2c2ccccc2)ccc1OCC(=O)O (stereo not given)	none
CN(C)c1cccc(C(=O)Nc2ccc(S(=O)(=O)Nc3nccs3)cc2)c1	none (no result: CHT PAM, CHT inh)
Fc1cccc(-c2cc3nc4c(c(N5CCC6(CC5)OCCO6)n3n2)CCCC4)c1	CHT inh -7.8 | CHT block conf inactive | HEK293 MPD ctr inactive
COc1ccc(OC)c(NC(=O)CCNS(=O)(=O)c2cc(Br)cnc2N)c1	none
CN(C)Cc1c(O)ccc2occ(C(=O)c3ccccc3)c12	none
COc1ccccc1C(=O)NC(=O)COC(=O)c1ccc(C)o1	none
CC(NC(=O)COC(=O)C12CC3CC(CC(Br)(C3)C1)C2)c1ccccc1 (stereo not given)	none (no result: CHT PAM, CHT inh)
NC(=O)CC(NC(=O)c1ccc(Br)cc1)c1ccc(N2CCCCCCC2)c([N+](=O)[O-])c1 (stereo not given)	CHT inh -5.34 | CHT block conf 65.1% | HEK293 MPD ctr inactive
COc1cc2c(cc1OC)C(c1cccs1)N(C(=O)c1cccnc1)CC2 (stereo not given)	CHT inh -5.74 | CHT block conf inactive | HEK293 MPD ctr inactive
CC(C)CC(c1nnnn1C(C)C)N1CCN(C(=O)c2ccco2)CC1 (stereo not given)	none
CCc1nnc(NS(=O)(=O)c2ccc(NC(=O)c3cccc(Br)c3)cc2)s1	CHT inh -7 | CHT block conf 48% | HEK293 MPD ctr inactive
CC(SCC(=O)O)c1nc2ccccc2[nH]1 (stereo not given)	CHT inh -5.71 | CHT block conf inactive | HEK293 MPD ctr inactive
O=C(COC(=O)CC1CC2CCC1C2)Nc1ccccc1[N+](=O)[O-] (stereo not given)	none (no result: CHT PAM, CHT inh)
CCCCCCN1C2=NCCN2c2ccccc21	none
